Experimental data: ChEMBL document CHEMBL2203121, “DNA cleavage induced by antitumor antibiotic leinamycin and its biological consequences” (Bioorg Med Chem, 2012)
Converted amounts (≈) assume the structure as drawn. Values belong to the compound of their own block, whether it stands above or below them. The source made the active and inactive calls. The calls are words filed in the database; no cut-off is given here.

How the values were obtained:
[1] = Cytotoxicity against chinese hamster NER-mutant UV5 cells assessed as cell survival by clonogenic survival assay; assay type: functional, cell-based; conditions: Cricetulus griseus
Outline: (§1)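 CHO lines from repair-proficient and repair-mutant backgrounds, grown in RPMI1640 with 10% FCS. Cells plated in triplicate at 400 cells/well and dosed 24 h later with a range of leinamycin concentrations. Colonies grew 14 days and were stained with 1% methylene blue in 50% ethanol. Dye was eluted in isopropanol with 0.4 M HCl and read at 595 nm for relative survival.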

Nucleic Acid [2] = experiment: Induction of DNA cleavage in 32P-labeled oligomer duplex Sp25 DNA after 8 hrs by PAGE analysis with hot piperidine treatment; assay type: nucleic-acid assay
Outline: (§2)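 5'-32P-end-labelled, gel-purified Sp25 duplex (100 fmol) was incubated with leinamycin at 37°C in 20 mM Tris-HCl pH 7.6, 20 mM NaCl, 1 mM DTT. Drug was removed on a G-10 column, then DNA was heated 30 min in 1 M piperidine. Products were run on 16% urea-PAGE and quantified by phosphorimaging.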

CHO-AA8 [3] = experiment: Ratio for chinese hamster AA8 cells to chinese hamster BER-mutant EM9 cells; assay type: functional, Cricetulus griseus
Xrs-5 = experiment: Cytotoxicity against chinese hamster kU86-mutant Xrs-5 cells assessed as cell survival by clonogenic survival assay; assay type: functional, cell-based; conditions: Cricetulus griseus; outline: as §1
[4] = Cytotoxicity against human MiaPaCa cells by MTT assay; assay type: functional, cell-based; conditions: MIA PaCa-2
Outline: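 MiaPaCa cells in RPMI1640 with 10% FCS were exposed to leinamycin. Viability was read by MTT reduction to formazan, with absorbance of solubilised formazan at 595 nm. Survival was determined in triplicate with ±SE.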

Nucleic Acid [5] = experiment: Induction of DNA cleavage in 32P-labeled oligomer duplex Sp25 DNA at 2 ug/ml to 100 ug/ml after 24 hrs by PAGE analysis without hot piperidine treatment; assay type: nucleic-acid assay
Outline: (§3)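 5'-32P-end-labelled, gel-purified Sp25 duplex (100 fmol) was incubated with leinamycin at 37°C in 20 mM Tris-HCl pH 7.6, 20 mM NaCl, 1 mM DTT, with no piperidine step. Unreacted drug was removed on a G-10 column. Fragments were resolved on 16% urea-PAGE and quantified by phosphorimaging.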

Cricetulus griseus = species: Cricetulus griseus; experiment: Cytotoxicity against chinese hamster BER-mutant EM9 cells assessed as cell survival by clonogenic survival assay; assay type: functional, cell-based; outline: as §1
CHO-AA8 [6] = experiment: Cytotoxicity against chinese hamster AA8 cells assessed as cell survival by clonogenic survival assay; assay type: functional, cell-based; conditions: Cricetulus griseus; outline: as §1
[7] = Cytotoxicity against chinese hamster NER-mutant UV41 cells assessed as cell survival by clonogenic survival assay; assay type: functional, cell-based; conditions: Cricetulus griseus; outline: as §1
Nucleic Acid [8] = experiment: Induction of DNA cleavage in 32P-labeled oligomer duplex Sp25 DNA at 2 ug/ml to 100 ug/ml after 24 hrs by PAGE analysis followed by hot piperidine treatment; assay type: nucleic-acid assay; outline: as §2
Nucleic Acid [9] = experiment: Induction of DNA cleavage in 32P-labeled oligomer duplex Sp25 DNA up to 24 hrs by PAGE analysis without hot piperidine treatment; assay type: nucleic-acid assay; outline: as §3
[10] = Cytotoxicity against human MiaPaCa cells assessed as potentiation of methoxyamine-mediated cytotoxicity by MTT assay; assay type: functional, cell-based; conditions: MIA PaCa-2
Outline: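 MiaPaCa cells in RPMI1640 with 10% FCS were given leinamycin alone or combined with methoxyamine, a BER inhibitor, tested alone up to 25 mM. Survival was measured by MTT, reading solubilised formazan at 595 nm, in triplicate with ±SE.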

[11] = Cytotoxicity against chinese hamster NER-mutant UV135 cells assessed as cell survival by clonogenic survival assay; assay type: functional, cell-based; conditions: Cricetulus griseus; outline: as §1
Nucleic Acid [12] = experiment: Inhibition of bleomycin-induced strand breaks in 32P-labeled 25-bp oligomer duplex Sp25 DNA at 1 mM by PAGE analysis without hot piperidine treatment; assay type: nucleic-acid assay
Outline: (§4)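 5'-32P-end-labeled Sp25 duplex (100 fmol) exposed at 37°C for 24 h to leinamycin, Fe(II)-bleomycin or 1 mM MMS with rising methoxyamine levels in 20 mM Tris–HCl pH 7.6, 20 mM NaCl, 1 mM DTT; unreacted drug removed by Sephadex G-10; no piperidine step; denaturing 16% urea–acrylamide gel, PhosphorImager scan.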

Nucleic Acid [13] = experiment: Inhibition of methyl methanesulfonate-induced strand breaks in 32P-labeled 25-bp oligomer duplex Sp25 DNA at 1 mM by PAGE analysis without hot piperidine treatment; assay type: nucleic-acid assay; outline: as §4
Nucleic Acid [14] = experiment: Inhibition of leinamycin-induced strand breaks in 32P-labeled 25-bp oligomer duplex Sp25 DNA at 1mM after 24 hrs by PAGE analysis without hot piperidine treatment; assay type: nucleic-acid assay; outline: as §4
[15] = Potentiation of leinamycin-induced cytotoxicity in human MiaPaCa cells by MTT assay; assay type: functional
Outline: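 MiaPaCa cells grown in RPMI1640 with 10% FCS, exposed to methoxyamine (up to 25 mM), leinamycin or both; viability by MTT reduction, formazan solubilized and read at 595 nm; triplicate determinations, bars ±SE.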

Nucleic Acid [16] = experiment: Inhibition of methylmethanesulfonate-induced strand breaks in 32P-labeled 25-bp oligomer duplex Sp25 DNA at 1 mM after 24 hrs by PAGE analysis followed by hot piperidine treatment; assay type: nucleic-acid assay
Outline: (§5)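 5'-32P-end-labeled duplex Sp25 (100 fmol), gel-purified, incubated at 37°C for 24 h with leinamycin, Fe(II)-bleomycin or 1 mM MMS plus increasing methoxyamine in 20 mM Tris–HCl pH 7.6, 20 mM NaCl, 1 mM DTT; drug removed on Sephadex G-10; then 1 M piperidine, 90°C, 30 min; 16% urea–acrylamide gel, PhosphorImager quantification.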

Nucleic Acid [17] = experiment: Inhibition of bleomycin-induced strand breaks in 32P-labeled 25-bp oligomer duplex Sp25 DNA at 1 mM after 24 hrs by PAGE analysis followed by hot piperidine treatment; assay type: nucleic-acid assay; outline: as §5
Nucleic Acid [18] = experiment: Inhibition of Leinamycin-induced strand breaks in 32P-labeled 25-bp oligomer duplex Sp25 DNA after 24 hrs by PAGE analysis without hot piperidine treatment; assay type: nucleic-acid assay; outline: as §4
Nucleic Acid [19] = experiment: Inhibition of Leinamycin-induced strand breaks in 32P-labeled 25-bp oligomer duplex Sp25 DNA at 1mM by PAGE analysis followed by hot piperidine treatment; assay type: nucleic-acid assay; outline: as §5
Nucleic Acid [20] = experiment: Inhibition of Leinamycin-induced strand breaks in 32P-labeled 25-bp oligomer duplex Sp25 DNA after 24 hrs by PAGE analysis followed by hot piperidine treatment; assay type: nucleic-acid assay; outline: as §5

SMILES: C/C1=C\[C@@H](O)C(=O)/C=C/C=C\c2csc(n2)[C@@H](C)NC(=O)C[C@@]2(CC1)[S+]([O-])SC(=O)[C@]2(C)O (some centres not stated) [LEINAMYCIN]
IC50 [1]: 3 ng/mL (≈ 5.87 nM)
Activity (Nucleic Acid [2]): Active
Ratio (CHO-AA8 [3]): >3
Activity (Xrs-5): Active
IC50 [4]: 40 ng/mL (≈ 78.3 nM)
Activity (Nucleic Acid [5]): Dose-dependent effect
Activity (Cricetulus griseus): Active
IC50 (CHO-AA8 [6]): 10 ng/mL (≈ 19.6 nM)
IC50 [7]: 3 ng/mL (≈ 5.87 nM)
Activity (Nucleic Acid [8]): Dose-dependent effect
Activity (Nucleic Acid [9]): Active
IC50 [10]: 15 ng/mL
IC50 [11]: 2 ng/mL (≈ 3.92 nM)

Activity (Nucleic Acid [12]): inactive
Activity (Nucleic Acid [13]): inactive
Activity (Nucleic Acid [14]): inactive
Activity (Nucleic Acid [16]): inactive
Activity (Nucleic Acid [17]): inactive
Activity (Nucleic Acid [18]): Active
Activity (Nucleic Acid [19]): inactive
Activity (Nucleic Acid [20]): Active
SMILES: CON [METHOXYAMINE]
fold change (FC) [15]: 2.5
